From ChEMBL document CHEMBL1145889, “Potent and selective inhibitors of platelet-derived growth factor receptor phosphorylation. 3. Replacement of quinazoline moiety and improvement of metabolic polymorphism of 4-[4-(N-substituted (thio)carbamoyl)-1-piperazinyl]-6,7-dimethoxyquinazoline derivatives” (J Med Chem, 2003)

What was measured:
Format in all cases: ADME, organism-based
[1] = Half-life period of intravenously administered compound (1 mg/kg) in rat no.11 belonging to the phenotype […] (poor metaboliser); settings: in vivo, iv
How it was run: (§1)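 Male Sprague–Dawley rats (n = 4) were first phenotyped by a 3 mg/kg oral dose. Plasma taken at 30 min was run on HPLC, and a metabolite peak present marked EM, absent marked PM. After a 1-week washout, each phenotype (n = 2) received 1 mg/kg intravenously. Plasma concentration was determined by HPLC.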

[2] = Plasma clearance was determined after administering 1 mg/kg of compound intravenously in rat no.9 belonging to the phenotype EM (extensive metaboliser); design: dose 1 mg/kg, route intravenous; settings: iv; how it was run: as §1
[3] = Pharmacokinetic parameter (AUC) was determined after administering 1 mg/kg of compound intravenously in rat no.9 belonging to the phenotype EM (extensive metaboliser); design: dose 1 mg/kg, route intravenous; settings: in vivo, iv; how it was run: as §1
[4] = Volume of distribution at steady state was determined after administering 1 mg/kg of compound intravenously in rat no.11 belonging to the phenotype EM (poor metaboliser); design: dose 1 mg/kg, route intravenous; settings: in vivo, iv, read-out: Vdss; how it was run: as §1
[5] = Half-life period of intravenously administered compound (1 mg/kg) in rat no.8 belonging to the phenotype EM (extensive metaboliser); settings: in vivo, iv; how it was run: as §1
[6] = Volume of distribution at steady state was determined after administering 1 mg/kg of compound intravenously in rat no.8 belonging to the phenotype EM (extensive metaboliser); design: dose 1 mg/kg, route intravenous; settings: in vivo, iv, read-out: Vdss; how it was run: as §1
[7] = Volume of distribution at steady state was determined after administering 1 mg/kg of compound intravenously in rat no.9 belonging to the phenotype EM (extensive metaboliser); design: dose 1 mg/kg, route intravenous; settings: in vivo, iv, read-out: Vdss; how it was run: as §1
[8] = Pharmacokinetic parameter (AUC) was determined after administering 1 mg/kg of compound intravenously in rat no.10 belonging to the phenotype […] (poor metaboliser); design: dose 1 mg/kg, route intravenous; settings: in vivo, iv; how it was run: as §1
[9] = Plasma clearance was determined after administering 1 mg/kg of compound intravenously in rat no.11 belonging to the phenotype […] (poor metaboliser); design: dose 1 mg/kg, route intravenous; settings: iv; how it was run: as §1
[10] = Pharmacokinetic parameter (AUC) was determined after administering 1 mg/kg of compound intravenously in rat no.8 belonging to the phenotype EM (extensive metaboliser); design: dose 1 mg/kg, route intravenous; settings: in vivo, iv; how it was run: as §1
[11] = Half-life period of intravenously administered compound (1 mg/kg) in rat no.10 belonging to the phenotype […] (poor metaboliser); settings: in vivo, iv; how it was run: as §1
[12] = Pharmacokinetic parameter (AUC) was determined after administering 1 mg/kg of compound intravenously in rat no.11 belonging to the phenotype […] (poor metaboliser); design: dose 1 mg/kg, route intravenous; settings: in vivo, iv; how it was run: as §1
[13] = Volume of distribution at steady state was determined after administering 1 mg/kg of compound intravenously in rat no.10 belonging to the phenotype […] (poor metaboliser); design: dose 1 mg/kg, route intravenous; settings: in vivo, iv, read-out: Vdss; how it was run: as §1
[14] = Half-life period of intravenously administered compound (1 mg/kg) in rat no.9 belonging to the phenotype EM (extensive metaboliser); settings: in vivo, iv; how it was run: as §1
[15] = Plasma clearance was determined after administering 1 mg/kg of compound intravenously in rat no.10 belonging to the phenotype […] (poor metaboliser); design: dose 1 mg/kg, route intravenous; settings: iv; how it was run: as §1
[16] = Plasma clearance was determined after administering 1 mg/kg of compound intravenously in rat no.8 belonging to the phenotype EM (extensive metaboliser); design: dose 1 mg/kg, route intravenous; settings: iv; how it was run: as §1
[17] = read-out: T1/2 alpha (converted)
[18] = read-out: T1/2 beta (converted)

`COCCOc1cc2c(N3CCN(C(=O)Nc4ccc(C#N)cc4)CC3)ncnc2cc1OC` gave a half-life [1, 17] of 3.58 min, a half-life [1, 18] of 13.1 min and a clearance [2] of 13.2 mL/min/kg. The AUC [3] was 1260 ng·h/mL, the Vd [4] was 0.286 L/kg and the half-life [5, 17] was 2.69 min. For the same compound, the half-life [5, 18] was 13.8 min, the Vd [6] was 0.215 L/kg and the Vd [7] was 0.252 L/kg. The AUC [8] was 1280 ng·h/mL, the clearance [9] was 17.5 mL/min/kg and the AUC [10] was 1160 ng·h/mL. For the same compound, the half-life [11, 17] was 1.9 min, the half-life [11, 18] was 15.5 min and the AUC [12] was 950 ng·h/mL. The Vd [13] was 0.232 L/kg, the half-life [14, 17] was 2.99 min and the half-life [14, 18] was 15.7 min. It also gave a clearance [15] of 13.1 mL/min/kg and a clearance [16] of 14.4 mL/min/kg.
